In experiment [1] the target is T1, Follicle-stimulating hormone receptor (Homo sapiens, UniProt P23945).
T1 sequence (P23945 whole entry): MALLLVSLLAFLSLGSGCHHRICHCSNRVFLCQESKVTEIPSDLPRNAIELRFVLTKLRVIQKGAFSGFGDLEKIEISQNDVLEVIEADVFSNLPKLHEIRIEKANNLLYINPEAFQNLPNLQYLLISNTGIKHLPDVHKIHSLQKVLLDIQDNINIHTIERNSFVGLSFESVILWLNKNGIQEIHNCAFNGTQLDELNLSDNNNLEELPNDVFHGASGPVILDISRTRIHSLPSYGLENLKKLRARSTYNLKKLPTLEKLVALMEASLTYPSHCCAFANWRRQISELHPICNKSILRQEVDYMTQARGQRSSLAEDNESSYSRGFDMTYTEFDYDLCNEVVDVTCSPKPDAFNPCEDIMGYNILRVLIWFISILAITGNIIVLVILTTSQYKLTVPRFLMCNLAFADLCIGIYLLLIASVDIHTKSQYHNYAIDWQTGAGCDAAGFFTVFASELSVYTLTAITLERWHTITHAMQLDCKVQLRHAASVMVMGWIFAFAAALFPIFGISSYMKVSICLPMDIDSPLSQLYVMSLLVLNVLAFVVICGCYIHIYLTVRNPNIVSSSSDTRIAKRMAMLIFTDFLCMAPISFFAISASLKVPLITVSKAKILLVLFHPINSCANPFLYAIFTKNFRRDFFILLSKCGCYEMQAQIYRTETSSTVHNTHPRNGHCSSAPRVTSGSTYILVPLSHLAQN
As to the kind of experiment: In vitro inhibition of maximum response on CHO-K1 cells expressing human Follicle stimulating hormone receptor. The experiment is classed as functional, cell-based. The method, boiled down: (§1)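 Antagonist-mode assay in CHO cells expressing human FSH receptor with a luciferase reporter: cells are stimulated with FSH and test compound is added. IC50 values come from duplicate measurements and represent at least two independent experiments; the SD of pIC50 is typically below 0.2. Compounds are scored "n.a." (not active) where no antagonism is seen.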

For experiment [2], the target named is T2, Follicle-stimulating hormone receptor (Homo sapiens) (UniProt P23945).
T2 sequence (whole entry): T1 sequence (P23945 whole entry)
As to the kind of experiment: In vitro inhibition of maximum response on CHO-K1 cells expressing human Follicle stimulating hormone receptor at 1E-5M. The experiment is classed as functional, cell-based.

In experiment [3] the target is T1, Follicle-stimulating hormone receptor. Nature of the experiment: Effective concentration for maximum response on CHO-K1 cells expressing human Follicle stimulating hormone receptor. The experiment is classed as functional, cell-based.
Experiment [4] has the same target. Nature of the experiment: In vitro inhibition of maximum response on CHO-K1 cells expressing human Follicle stimulating hormone receptor; Not active. The experiment is classed as functional, cell-based. The method, boiled down:
as §1

For another experiment, the species on record is Mus musculus. As to the kind of experiment: Inhibition of follicle growth (ovulation) in mouse at 10 uM concentration. The experiment is classed as functional. In a few lines:
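Ex vivo culture of immature mouse follicles in the presence of FSH, with or without test compound at 10 µM. Follicle growth is compared with FSH-only follicles, and ovulation is scored as % ovulated follicles.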

For experiment [5], the target named is T3, Follicle-stimulating hormone receptor (Rattus norvegicus, UniProt P20395).
T3 sequence (P20395 whole entry): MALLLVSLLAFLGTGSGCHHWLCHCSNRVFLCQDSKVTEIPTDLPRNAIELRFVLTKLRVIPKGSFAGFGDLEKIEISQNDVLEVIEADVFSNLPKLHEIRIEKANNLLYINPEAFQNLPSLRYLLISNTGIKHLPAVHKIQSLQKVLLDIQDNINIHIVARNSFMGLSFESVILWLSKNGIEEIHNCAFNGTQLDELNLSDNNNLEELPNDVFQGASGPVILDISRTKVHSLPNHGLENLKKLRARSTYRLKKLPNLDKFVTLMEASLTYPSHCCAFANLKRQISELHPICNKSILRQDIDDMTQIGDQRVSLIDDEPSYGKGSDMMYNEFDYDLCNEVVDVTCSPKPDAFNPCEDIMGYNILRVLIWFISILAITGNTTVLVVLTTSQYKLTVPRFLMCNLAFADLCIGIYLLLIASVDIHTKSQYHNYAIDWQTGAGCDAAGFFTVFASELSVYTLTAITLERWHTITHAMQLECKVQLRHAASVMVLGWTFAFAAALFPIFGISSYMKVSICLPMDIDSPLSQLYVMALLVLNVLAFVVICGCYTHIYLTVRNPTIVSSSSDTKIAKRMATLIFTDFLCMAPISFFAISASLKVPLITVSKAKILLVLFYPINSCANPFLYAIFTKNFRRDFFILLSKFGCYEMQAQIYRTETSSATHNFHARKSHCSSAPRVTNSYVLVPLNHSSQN
Nature of the experiment: In vitro inhibition against maximum response evoked by cAMP in rat GFSHR-17 granulosa cell line. Type of experiment: functional. In a few lines:
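Granulosa cell line GFSHR-17, stably expressing rat FSH receptor, incubated with FSH plus test compound; read-out is inhibition of FSH-induced cAMP production, reported as IC50.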

The target of experiment [6] is T1, Follicle-stimulating hormone receptor. Nature of the experiment: In vitro inhibition of maximum response evoked by cAMP on CHO-K1 cells expressing human Follicle stimulating hormone receptor. Type of experiment: functional, cell-based. In a few lines:
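CHO cells stably expressing human FSH receptor, run in antagonist mode. The natural ligand FSH stimulates the receptor and the test compound is added. FSH-induced cAMP production is measured as the functional read-out in place of luciferase, and an IC50 is derived.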

The molecule `CC(=O)N1c2cc(C)c(NC(=O)c3ccc(-c4ccccc4)cc3)cc2C(C)(c2ccccc2)CC1(C)C` (stereo not given) displayed an IC50 in experiment [1] of 5 nM. That is a single-digit nanomolar value.

For `COc1ccccc1C1(C)CC(C)(C)N(C(C)=O)c2ccc(NC(=O)c3ccc(-c4ccccc4)cc3)cc21` (stereo not given), in experiment [1], inhibition was half-maximal at 170 nM (IC50).

`COc1cc(NC(=O)c2ccc(-c3ccccc3)cc2)cc2c1N(C(C)=O)C(C)(C)CC2(C)c1ccccc1` (stereo not given) gave an IC50 in experiment [1] of 30 nM.

In turn, `CC(=O)N1c2ccc(C(=O)Nc3ccc(-c4ccccc4)cc3)cc2C(C)(c2ccccc2)CC1(C)C` (stereo not given) yielded an inhibition in experiment [2] of 44%.

`CC(=O)N1c2ccc(C(=O)NCc3cccs3)cc2C(C)(c2ccccc2)CC1(C)C` (stereo not given): the inhibition in experiment [2] amounted to 25%.

Take `CC(=O)N1c2ccc(NC(=O)c3ccc(-c4ccccc4)cc3)cc2C(C)(c2ccc(O)cc2)CC1(C)C` (stereo not given): in experiment [1], the IC50 was 240 nM.

With `CC(=O)N1c2ccc(NCc3ccc(C(C)(C)C)cc3)cc2C(C)(c2ccccc2)CC1(C)C` (stereo not given), inhibition in experiment [1] was half-maximal at 930 nM (IC50).

For `CCCc1ccc(C(=O)Nc2ccc3c(c2)C(C)(c2ccccc2)CC(C)(C)N3C(C)=O)cc1` (stereo not given), inhibition in experiment [1] was half-maximal at 5 nM (IC50).

Consider `CC(=O)N1c2ccc(OC(=O)c3ccc(-c4ccccc4)cc3)cc2C(C)(c2ccccc2)CC1(C)C` (stereo not given), for which, in experiment [1], the IC50 came out at 54 nM.

In turn, `CC(=O)N1c2ccc(NS(=O)(=O)Cc3ccccc3)cc2C(C)(c2ccccc2)CC1(C)C` (stereo not given) gave an IC50 in experiment [1] of 2800 nM. This IC50 is about 52-fold higher than that of the molecule before.

For `CC(=O)N1c2ccc(NC(=O)c3cccc(-c4ccccc4)c3)cc2C(C)(c2ccccc2)CC1(C)C` (stereo not given), in experiment [1], the IC50 came to 9 nM.

As to `CC(=O)N1c2ccc(OCc3ccc(-c4ccccc4)cc3)cc2C(C)(c2ccccc2)CC1(C)C` (stereo not given), the IC50 in experiment [1] worked out at 166 nM. Against the preceding molecule, the IC50 is about 18-fold higher.

`CC(=O)N1c2ccc(NC(=O)c3ccc(-c4ccccc4)cc3)cc2C(C)(c2ccc(C)cc2)CC1(C)C` (stereo not given) showed an IC50 in experiment [1] of 50 nM.

In the case of `CC(=O)N1c2ccc(NC(=O)Nc3ccccc3)cc2C(C)(c2ccccc2)CC1(C)C` (stereo not given), the IC50 in experiment [1] amounted to 580 nM.

In experiment [1], `CC(=O)N1c2ccc(NC(=O)c3ccco3)cc2C(C)(c2ccccc2)CC1(C)C` (stereo not given) returned a concentration for half-maximal inhibition (IC50) of 27 nM.

The molecule `CC(=O)N1c2ccc(N)cc2C(C)(c2ccccc2)CC1(C)C` (stereo not given) came in with a 50% effective concentration (EC50) in experiment [3] of 4400 nM.

The molecule `COc1ccc(CCNC(=O)c2ccc3c(c2)C(C)(c2ccccc2)CC(C)(C)N3C(C)=O)cc1` (stereo not given) returned an IC50 in experiment [1] of 1880 nM.

As for `CC(=O)N1c2ccc(NC(=O)COC(C)(C)C)cc2C(C)(c2ccccc2)CC1(C)C` (stereo not given), the IC50 in experiment [1] was 76 nM.

For the molecule `CC(=O)N1c2ccc(CNc3ccc(-c4ccccc4)cc3)cc2C(C)(c2ccccc2)CC1(C)C` (stereo not given), in experiment [4], the IC50 entry is on record as “Not Active”.

In experiment [2], `CC(=O)N1c2ccc(NC(=O)c3ccc(-c4ccc(C(C)(C)C)cc4)cc3)cc2C(C)(c2ccccc2)CC1(C)C` (stereo not given) yielded an inhibition of 74%.

On to `CC(=O)N1c2ccc(OCCc3ccccc3)cc2C(C)(c2ccccc2)CC1(C)C` (stereo not given), for which, in experiment [2], the inhibition is 80%.

As for `CC(=O)N1c2ccc(NC(=O)c3ccc(-c4ccccc4)cc3)cc2C(C)(c2ccccc2)CC1(C)C` (single isomer, unassigned; isomer II), in experiment [1], the IC50 is 4 nM.

In turn, `CC(=O)N1c2ccc(NC(=O)c3ccc(-c4ccccc4)cc3)cc2C(C)(c2ccccc2)CC1(C)C` (stereo in doubt; 10) had an Inhibition in the experiment filed under Mus musculus of 78%. The IC50 in experiment [1] was 28 nM; in experiment [5], 540 nM; in experiment [6], 10 nM.

Molecule `CC(=O)N1c2ccc(NC(=O)c3ccccc3-c3ccccc3)cc2C(C)(c2ccccc2)CC1(C)C` (stereo not given) returned an IC50 in experiment [1] of 25 nM. That is a double-digit nanomolar value.

For `CC(=O)N1c2ccc(NC(=O)c3ccc(-c4ccccc4)cc3)cc2C(C)(c2ccccc2)CC1(C)C` (single isomer, unassigned; isomer I), in experiment [4], the IC50 result is on record as “Not Active”.

Regarding `CC(=O)N1c2ccc(NC(=O)c3ccc(C(F)(F)F)cc3)cc2C(C)(c2ccccc2)CC1(C)C` (stereo not given), half-maximal inhibition in experiment [1] (IC50) required 7 nM.

Consider `CC(=O)N1c2ccc(NC(=O)c3ccc(Cl)cc3)cc2C(C)(c2ccccc2)CC1(C)C` (stereo not given), for which it took 31 nM to reach half-maximal inhibition in experiment [1] (IC50).

Usually IC50 stands for the concentration that inhibits the measured activity by half. Read a low IC50 as greater potency in that assay. The inhibition is the share of the control response that was lost under treatment. The low end stands for a weak effect, the high end for a strong effect. What is called EC50 is the midpoint of the concentration-response curve. As a reminder, the Inhibition is the percentage by which the read-out fell short of the control. A low value points to little suppression.

These data come from ChEMBL document CHEMBL1145193, “Identification of substituted 6-amino-4-phenyltetrahydroquinoline derivatives: potent antagonists for the follicle-stimulating hormone receptor” (J Med Chem, 2005).
